Article PMC8044591 (International Journal for Parasitology: Drugs and Drug …, 2021)
Read-outs that look alike come from different tables or passages of the source. Marks after values point to notes of the source that are not given here.

Key:
Cooperia spp. = experiment: FECR by genus from coprocultures, naturally parasitized calves; format: in vivo
Summary of the method: (§1)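 Male Aberdeen Angus calves, 9–11 months, naturally infected, ≥100 EPG on day −1, were ranked by EPG and randomised to groups of 15 per farm. Dosing was oral 2.5 mg/kg or SC 0.2 or 3.75 mg/kg. Rectal faeces on day −1 and day 15 were read by modified McMaster (10 EPG sensitivity). Coprocultures used 10 g faeces; ~100 Baermann L3 were identified per sample. Genus efficacy used group mean EPG […] that genus's L3 proportion.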

[1] = sheep, ref Lifschitz et al., 2014; cited from earlier work
Ostertagia spp. = experiment: FECR by genus from coprocultures, naturally parasitized calves; format: in vivo
[2] = liver metabolism, sheep compared to cattle, ref Ballent et al., 2016; cited from earlier work
Haemonchus spp. = experiment: FECR by genus from coprocultures, naturally parasitized calves; format: in vivo
Summary of the method: as §1

Oesophagostomum = conditions: sheep, cited from earlier work; for reduction of Oesophagostomum: 2009
[3] = tested on: GI nematodes resistant to IVM and RBZ; experiment: Faecal egg count reduction test; format: in vivo; conditions: for EPG Counts Day 15: arithmetic mean, n = 15
Summary of the method: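 Naturally infected male Aberdeen Angus calves, 9–11 months, ≥100 EPG on day −1; 15 per group, allocated by EPG ranking. Herds were levamisole-treated beforehand, then grazed ≥2 months on-farm. Dosing was oral 2.5 mg/kg or SC 0.2 or 3.75 mg/kg. Rectal faeces on day −1 and day 15 were read by modified McMaster (10 EPG). FECR (%) = 100(1 − T2/T1), using arithmetic group mean EPG; 95% CI by the Coles method.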

Oesophagostomum spp. = experiment: FECR by genus from coprocultures, naturally parasitized calves; format: in vivo
Summary of the method: as §1

[4] = Adverse events in treated cattle; format: in vivo; conditions: cattle treated with MNP oral 2.5 mg/kg
[5] = Plasma pharmacokinetics after oral administration of MNP to parasitized calves; format: in vivo
Summary of the method: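 Eight calves on Farm 1 received a single oral 2.5 mg/kg dose. Jugular heparinised blood was drawn pre-dose, at 2–10 h and days 1–9; plasma was stored at −20 °C. Acetonitrile extraction, N2 evaporation, then C18 HPLC-UV at 230 nm (acetonitrile:methanol:water 60:8:32, 0.8 mL/min) quantified parent and sulphone metabolite. Calibration 4–400 ng/mL; LOQ 4 ng/mL. Non-compartmental analysis: observed Cmax, trapezoidal AUC extrapolated to infinity, moment-based MRT; mean ± SD.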

| SMILES | FECR Day 15 (Cooperia spp.; Farm 1) | FECR Day 15 (Cooperia spp.; Farm 2) | FECR Day 15 (Cooperia spp.; Farm 3) | FECR Day 15 (Ostertagia spp.; Farm 1) | FECR Day 15 (Ostertagia spp.; Farm 2) | FECR Day 15 (Ostertagia spp.; Farm 3) | FECR Day 15 (Haemonchus spp.; Farm 1) | FECR Day 15 (Haemonchus spp.; Farm 2) | FECR Day 15 (Haemonchus spp.; Farm 3) | EPG Counts Day 15 ([3]; Farm 1, 15 days post-treatment) | EPG Counts Day 15 ([3]; Farm 2, 15 days post-treatment) | EPG Counts Day 15 ([3]; Farm 3, 15 days post-treatment) | FECR Day 15 (Oesophagostomum spp.; Farm 1) | FECR Day 15 (Oesophagostomum spp.; Farm 2) | FECR Day 15 (Oesophagostomum spp.; Farm 3) | also measured |
| --- | --- | --- | --- | --- | --- | --- | --- | --- | --- | --- | --- | --- | --- | --- | --- | --- |
| C[C@](C#N)(COc1cc(C#N)ccc1C(F)(F)F)NC(=O)c1ccc(SC(F)(F)F)cc1 [MNP, monepantel] | 100% | 100% | 100% | 100% | 100% | 99% | 100% | 100% | 100% | 5.6a (0–20) EPG | 8a (0–20) EPG | 7a (0–20) EPG | 74% | 22% | 64% | efficacy (FECR) across farms (Cooperia spp.; Farms 1-3 together): 100%; concentration of MNP in the large intestine mucosa [1]: 225 ng/g; concentration of MNP in the small intestine mucosa, duodenum [1]: 762 ng/g; concentration of MNP in the small intestine mucosa, ileum [1]: 562 ng/g; efficacy (FECR) across farms (Ostertagia spp.; Farms 1-3 together): 100%; rate of MNP conversion into MNPSO2 [2]: five-fold higher in sheep compared to cattle; efficacy (FECR) across farms (Haemonchus spp.; Farms 1-3 together): 100%; reduction of Oesophagostomum (Oesophagostomum; ref Bustamante et al.): 61.9%; efficacy against Oesophagostomum (Oesophagostomum; ref Hosking et al. (2009)): below 90%; reduction of Oesophagostomum (Oesophagostomum; ref Sager et al.): 88%; overall efficacy (FECR) across farms ([3]; Farms 1, 2 and 3 together, day 15): 96–99%; adverse events [4]: no adverse events were observed; time post-administration up to which analyte was measured/recovered in plasma ([5]; MNP oral 2.5 mg/kg, calves, LOQ 4 ng/mL): up to 120 h; AUC ([5]; bovine, plasma, po, 2.5 mg/kg): 1710 ± 651 ng·h/mL; AUC(0-inf) ([5]; bovine, plasma, po, 2.5 mg/kg): 2170 ± 783 ng·h/mL; Cmax ([5]; bovine, plasma, po, 2.5 mg/kg): 21.5 ± 4.62 ng/mL; MRT ([5]; bovine, plasma, po, 2.5 mg/kg): 112 ± 40.8 h; Tmax ([5]; bovine, plasma, po, 2.5 mg/kg): 8 ± 1.51 h; half-life ([5]; bovine, plasma, po, 2.5 mg/kg): 81 ± 31 h |
| CCC[S+]([O-])c1ccc2[nH]c(NC(=O)OC)nc2c1 (centres unmarked) [RBZ, ricobendazole] | 86% | 99% | 54% | – | 100% | 0% | 99% | 95% | 98% | 31^a (0–120) EPG | 3^a (0–20) EPG | 115^b (0–320) EPG | 100% | 100% | 100% | efficacy (FECR) on Farms 1 and 3 (Ostertagia spp.; Farms 1 and 3, stated jointly with Cooperia spp.): below 90%; 95% lower confidence interval of FECR ([3]; Farm 1, day 15): less than 90% |
| CC[C@H](C)[C@H]1O[C@]2(CC[C@@H]1C)C[C@@H]1C[C@@H](C/C=C(\C)[C@@H](O[C@H]3C[C@H](OC)[C@@H](O[C@H]4C[C@H](OC)[C@@H](O)[C@H](C)O4)[C@H](C)O3)[C@@H](C)/C=C/C=C3\CO[C@@H]4[C@H](O)C(C)=C[C@@H](C(=O)O1)[C@]34O)O2 [IVM, ivermectin] | 80% | 56% | 43% | 100% | 100% | 100% | 19% | 100% | 0% | 269^b (0–1060) EPG | 111^b (0–320) EPG | 362^b (20–1520) EPG | 100% | 100% | 100% | – |
